The source made the active and inactive calls. The rule behind the calls is not given here. Square brackets hold non-standard residues; d marks the D form. Peptide text beside a SMILES is read from it. * marks the point of attachment. Dip = N[C@H](C(=O)O)C(c1ccccc1)c1ccccc1; Sta = CC(C)C[C@H](N)[C@@H](O)CC(=O)O; Gly(cPent) = N[C@H](C(=O)O)C1CCCC1; Igl = N[C@H](C(=O)O)C1Cc2ccccc2C1; Chg = N[C@H](C(=O)O)C1CCCCC1; NHPhenethyl = c1ccc(CCN*)cc1; Phg = N[C@H](C(=O)O)c1ccccc1; Tle = CC(C)(C)[C@H](N)C(=O)O; Nva = CCC[C@H](N)C(=O)O; Abu = CC[C@H](N)C(=O)O; Cbz = O=C(OCc1ccccc1)*
Experiments:
[1] = tested on: Plasmodium falciparum; assay: Antiplasmodial activity against ring-stage Plasmodium falciparum 3D7 assessed as reduction in parasite viability after 72 hrs by LDH assay; format: functional, organism-based; conditions: 3D7, 72 h
Summary of the method: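 Sorbitol-synchronised early ring-stage parasites grown in RPMI-HEPES with L-glutamine and Albumax II, exposed to ten-point compound titrations in DMSO (≤0.02% final) for 72 h. Parasitemia read by LDH activity (NADH consumption) relative to DMSO control. EC50 from 4-parameter variable-slope sigmoidal fit; means and SD of three independent experiments.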

[2] = Inhibition of recombinant Plasmodium vivax plasmepsin 5 expressed in High five insect cells using DABCYLRNKRTLAQKQ-E-EDANS as substrate measured after 120 mins by fluorescence assay
Summary of the method: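 Enzyme purified by anti-FLAG affinity then Superdex 75 gel filtration. Each well held 2.5 ng enzyme and 12 µM (Km) substrate in 25 mM Tris-HCl/25 mM MES pH 6.4 with 0.005% Tween-20 and 1% DMSO final. Ten-point 1-in-3 compound dilutions. Fluorescence read at ex 340/em 495 nm. IC50 from four-parameter fit constrained to 0 and 100%; mean and SD, n=3.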

[3] = tested on: HepG2; assay: Cytotoxicity against human HepG2 cells after 48 hrs by CellTiter-Glo assay; format: functional, cell-based; conditions: HepG2, 48 h
Summary of the method: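 Cells kept in DMEM with 10% FCS at 37 °C, 5% CO2. 1 × 10^4 cells seeded per well and exposed to a 10-point compound titration for 48 h at 37 °C. Viability normalised to DMSO (100%) and 10 µM bortezomib (0%). EC50 given as mean and SD of three experiments.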

[4] = molecular target: Plasmepsin V (Plasmodium falciparum (isolate 3D7)) (UniProt Q8I6Z5); assay: Inhibition of plasmepsin 5 in Plasmodium falciparum 3D7 co-expressing PfEMP3-GFP infected in human erythrocytes assessed as accumulation of uncleaved PfEMP3-GFP at 1 to 10 uM after 3 hrs by immunoblot analysis; format: cell-based
Summary of the method: (§1)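 Parasites cultured in O+ erythrocytes at 4% haematocrit in RPMI 1640 with 25 mM HEPES pH 7.4, 0.2% bicarbonate, 0.5% Albumax II under 5% CO2/5% O2 gas at 37 °C. Magnet-purified 24–34 h trophozoites treated 3 h at 37 °C; DMSO vehicle control. Saponin-lysed pellets run on SDS-PAGE and probed with anti-GFP, with HSP70 as loading control. ECL read-out, quantified by densitometry.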

[5] = molecular target: Plasmepsin V (Plasmodium falciparum (isolate 3D7)) (UniProt Q8I6Z5); assay: Inhibition of plasmepsin 5 in Plasmodium falciparum 3D7 co-expressing PfEMP3-GFP infected in human erythrocytes assessed as accumulation of uncleaved PfEMP3-GFP at 1 to 20 uM after 3 hrs by immunoblot analysis; format: cell-based; summary of the method: as §1
[6] = molecular target: Plasmepsin V (Plasmodium falciparum (isolate 3D7)) (UniProt Q8I6Z5); assay: Inhibition of plasmepsin 5 in Plasmodium falciparum 3D7 co-expressing PfEMP3-GFP infected in human erythrocytes assessed as accumulation of uncleaved PfEMP3-GFP after 3 hrs by immunoblot analysis; format: cell-based; summary of the method: as §1

Sequence of Plasmepsin V (Plasmodium falciparum (isolate 3D7)) (Q8I6Z5 whole entry, looked up): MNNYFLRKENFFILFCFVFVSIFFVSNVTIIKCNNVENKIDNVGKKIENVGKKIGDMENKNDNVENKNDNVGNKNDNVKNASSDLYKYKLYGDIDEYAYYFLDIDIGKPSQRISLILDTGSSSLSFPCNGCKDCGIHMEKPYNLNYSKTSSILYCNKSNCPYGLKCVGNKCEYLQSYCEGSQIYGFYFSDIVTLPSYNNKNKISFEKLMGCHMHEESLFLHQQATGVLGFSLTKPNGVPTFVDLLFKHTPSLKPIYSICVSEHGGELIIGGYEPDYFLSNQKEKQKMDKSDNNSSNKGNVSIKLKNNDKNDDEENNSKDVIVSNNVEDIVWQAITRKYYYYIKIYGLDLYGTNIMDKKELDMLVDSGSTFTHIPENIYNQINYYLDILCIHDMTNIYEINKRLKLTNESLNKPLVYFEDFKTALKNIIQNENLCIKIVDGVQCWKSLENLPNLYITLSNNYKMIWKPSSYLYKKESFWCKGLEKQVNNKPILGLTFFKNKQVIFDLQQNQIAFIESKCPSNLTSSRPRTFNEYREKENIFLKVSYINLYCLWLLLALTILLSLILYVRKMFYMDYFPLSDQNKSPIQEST

inhibition [4]	inhibition [5]	inhibition [6]	Compound	EC50 [1] [µM]	IC50 [2] [µM]	EC50 [3] [µM]
			CC[C@H](C)[C@H](NC(=O)[C@H](CCCNC(=N)N)NC(=O)OCc1ccccc1)C(=O)N[C@@H](CC(C)C)[C@@H](O)CC(=O)NCCc1ccccc1 (Cbz-Arg-Ile-[Sta]-NHPhenethyl)	1.03	0.026	
			CC(C)C[C@H](NC(=O)[C@@H](NC(=O)[C@H](CCCNC(=N)N)NC(=O)OCc1ccccc1)C(C)C)[C@@H](O)CC(=O)NCCc1ccccc1 (Cbz-Arg-Val-[Sta]-NHPhenethyl)	3.39	0.116	> 40
			O[C@@H](c1cc(C(F)(F)F)nc2c(C(F)(F)F)cccc12)[C@H]1CCCCN1 [(S,R)-MEFLOQUINE]	0.013		9.8
Active			CC(C)C[C@H](NC(=O)[C@@H](NC(=O)[C@H](CCONC(=N)N)NC(=O)OCc1ccccc1)C(C)C)[C@@H](O)CC(=O)NCCc1ccccc1	0.43	0.019	> 40
			CC(C)C[C@H](NC(=O)[C@@H](NC(=O)[C@H](CCCNC(=N)N)NC(=O)OCc1ccccc1)[C@H](C)c1ccccc1)[C@@H](O)CC(=O)NCCc1ccccc1	> 10	> 10	35.4
			CC(C)C[C@H](NC(=O)[C@@H](NC(=O)[C@H](CCCNC(=N)N)NC(=O)OCc1ccccc1)[C@@H](C)O)[C@@H](O)CC(=O)NCCc1ccccc1 (Cbz-Arg-Thr-[Sta]-NHPhenethyl)	> 10	2.02	> 40
			CC(C)C[C@H](NC(=O)[C@@H](NC(=O)[C@H](CCCNC(=N)N)NC(=O)OCc1ccccc1)C1CCCC1)[C@@H](O)CC(=O)NCCc1ccccc1 (Cbz-Arg-[Gly(cPent)]-[Sta]-NHPhenethyl)	2.73	0.055	> 40
			CC[C@H](NC(=O)[C@H](CCCNC(=N)N)NC(=O)OCc1ccccc1)C(=O)N[C@@H](CC(C)C)[C@@H](O)CC(=O)NCCc1ccccc1 (Cbz-Arg-[Abu]-[Sta]-NHPhenethyl)	3.14	0.507	> 40
			CCN(CC)CCCC(C)Nc1ccnc2cc(Cl)ccc12 (centres undefined) [CHLOROQUINE]	0.006		10.1
			CC(C)C[C@H](NC(=O)[C@@H](NC(=O)[C@H](CCCNC(=N)N)NC(=O)OCc1ccccc1)C(c1ccccc1)c1ccccc1)[C@@H](O)CC(=O)NCCc1ccccc1 (Cbz-Arg-[Dip]-[Sta]-NHPhenethyl)	> 10	> 10	> 40
			CC(C)C[C@H](NC(=O)[C@H](CCCNC(=N)N)NC(=O)OCc1ccccc1)C(=O)N[C@@H](CC(C)C)[C@@H](O)CC(=O)NCCc1ccccc1 (Cbz-Arg-Leu-[Sta]-NHPhenethyl)	5	0.165	> 40
			CC(C)C[C@H](NC(=O)[C@@H](NC(=O)[C@H](CCCNC(=N)N)NC(=O)OCc1ccccc1)[C@H](O)c1ccccc1)[C@@H](O)CC(=O)NCCc1ccccc1	> 10	6.56	> 40
	Active		CC(C)C[C@H](NC(=O)[C@@H](NC(=O)[C@H](CCONC(=N)N)NC(=O)OCc1ccccc1)c1ccccc1)[C@@H](O)CC(=O)NCCc1ccccc1	0.07	0.003	> 40
			CC(C)C[C@H](NC(=O)[C@@H](NC(=O)[C@H](CCCNC(=N)N)NC(=O)OCc1ccccc1)C(C)(C)O)[C@@H](O)CC(=O)NCCc1ccccc1	> 10	3.01	> 40
		Active	CC(C)C[C@H](NC(=O)[C@@H](NC(=O)[C@H](CCCNC(=N)N)NC(=O)OCc1ccccc1)C1CCCCC1)[C@@H](O)CC(=O)NCCc1ccccc1 (Cbz-Arg-[Chg]-[Sta]-NHPhenethyl)	1.22	0.029	36.7
			CC(C)C[C@H](NC(=O)[C@H](C)NC(=O)[C@H](CCCNC(=N)N)NC(=O)OCc1ccccc1)[C@@H](O)CC(=O)NCCc1ccccc1 (Cbz-Arg-Ala-[Sta]-NHPhenethyl)	> 10	7.18	> 40
			CC(C)C[C@H](NC(=O)[C@H](CO)NC(=O)[C@H](CCCNC(=N)N)NC(=O)OCc1ccccc1)[C@@H](O)CC(=O)NCCc1ccccc1 (Cbz-Arg-Ser-[Sta]-NHPhenethyl)	> 10	> 10	> 40
		Active	CC(C)C[C@H](NC(=O)[C@@H](NC(=O)[C@H](CCONC(=N)N)NC(=O)OCc1ccccc1)C1CCCCC1)[C@@H](O)CC(=O)NCCc1ccccc1	0.09	0.005	> 40
			CC(C)C[C@H](NC(=O)[C@@H](NC(=O)[C@H](CCCNC(=N)N)NC(=O)OCc1ccccc1)C(C)(C)C)[C@@H](O)CC(=O)NCCc1ccccc1 (Cbz-Arg-[Tle]-[Sta]-NHPhenethyl)	> 10	6.7	> 40
			CCC(CC)[C@H](NC(=O)[C@H](CCCNC(=N)N)NC(=O)OCc1ccccc1)C(=O)N[C@@H](CC(C)C)[C@@H](O)CC(=O)NCCc1ccccc1	4.11	0.112	> 40
			CC(C)C[C@H](NC(=O)[C@H](Cc1ccccc1)NC(=O)c1cnccn1)B(O)O [BORTEZOMIB]			0.01
			CC[C@H](C)[C@H](NC(=O)[C@H](CCONC(=N)N)NC(=O)OCc1ccccc1)C(=O)N[C@@H](CC(C)C)[C@@H](O)CC(=O)NCCc1ccccc1	0.18	0.016	
			CC(C)C[C@H](NC(=O)[C@H](Cc1ccccc1)NC(=O)[C@H](CCCNC(=N)N)NC(=O)OCc1ccccc1)[C@@H](O)CC(=O)NCCc1ccccc1 (Cbz-Arg-Phe-[Sta]-NHPhenethyl)	> 10	3.12	> 40
	Active		CC(C)C[C@H](NC(=O)[C@@H](NC(=O)[C@H](CCCNC(=N)N)NC(=O)OCc1ccccc1)c1ccccc1)[C@@H](O)CC(=O)NCCc1ccccc1 (Cbz-Arg-[Phg]-[Sta]-NHPhenethyl)	1.36	0.024	> 40
			CC(C)C[C@H](NC(=O)[C@@H](NC(=O)[C@H](CCCNC(=N)N)NC(=O)OCc1ccccc1)C1Cc2ccccc2C1)[C@@H](O)CC(=O)NCCc1ccccc1 (Cbz-Arg-[Igl]-[Sta]-NHPhenethyl)	6.18	0.661	23.5
			CC(C)C[C@H](NC(=O)[C@@H](NC(=O)[C@H](CCCNC(=N)N)NS(=O)(=O)Cc1ccccc1)C(C)C)[C@@H](O)CC(=O)NCCc1ccccc1	4.03	0.123	> 40
			CCC[C@H](NC(=O)[C@H](CCCNC(=N)N)NC(=O)OCc1ccccc1)C(=O)N[C@@H](CC(C)C)[C@@H](O)CC(=O)NCCc1ccccc1 (Cbz-Arg-[Nva]-[Sta]-NHPhenethyl)	2.4	0.116	

Source: ChEMBL document CHEMBL4270524, “Enhanced antimalarial activity of plasmepsin V inhibitors by modification of the P2 position of PEXEL peptidomimetics” (Eur J Med Chem, 2018)
